Active and inactive are the calls of the source. The rule behind the calls is not given here.
Assays:
[1] = test system: Penicillium decumbens; assay: Inhibition of Penicillium decumbens naringinase at 1 mg/ml after 10 to 20 mins
Procedure, shortened: (§1)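 Enzyme was pre-incubated with test solution at 1 mg/ml, or dH2O for controls, for 10–20 min at 27 °C. Substrate was added and incubation continued for the same time at 27 °C. The reaction was stopped with glycine solution and read at 405 nm. Each sample and control ran in three wells at the enzyme's optimal pH. Values are % inhibition.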

[2] = test system: Cellulomonas fimi; assay: Inhibition of Cellulomonas fimi beta-D-mannosidase at 1 mg/ml after 10 to 20 mins; procedure, shortened: as §1
[3] = test system: Geobacillus stearothermophilus; assay: Inhibition of Bacillus stearothermophilus alpha-D-glucosidase at 1 mg/ml after 10 to 20 mins; procedure, shortened: as §1
[4] = target: T1, Beta-galactosidase (Bos taurus) (UniProt Q58D55); assay: Inhibition of bovine kidney beta-D-galactosidase at 1 mg/ml after 10 to 20 mins; procedure, shortened: as §1
T1 sequence (whole entry): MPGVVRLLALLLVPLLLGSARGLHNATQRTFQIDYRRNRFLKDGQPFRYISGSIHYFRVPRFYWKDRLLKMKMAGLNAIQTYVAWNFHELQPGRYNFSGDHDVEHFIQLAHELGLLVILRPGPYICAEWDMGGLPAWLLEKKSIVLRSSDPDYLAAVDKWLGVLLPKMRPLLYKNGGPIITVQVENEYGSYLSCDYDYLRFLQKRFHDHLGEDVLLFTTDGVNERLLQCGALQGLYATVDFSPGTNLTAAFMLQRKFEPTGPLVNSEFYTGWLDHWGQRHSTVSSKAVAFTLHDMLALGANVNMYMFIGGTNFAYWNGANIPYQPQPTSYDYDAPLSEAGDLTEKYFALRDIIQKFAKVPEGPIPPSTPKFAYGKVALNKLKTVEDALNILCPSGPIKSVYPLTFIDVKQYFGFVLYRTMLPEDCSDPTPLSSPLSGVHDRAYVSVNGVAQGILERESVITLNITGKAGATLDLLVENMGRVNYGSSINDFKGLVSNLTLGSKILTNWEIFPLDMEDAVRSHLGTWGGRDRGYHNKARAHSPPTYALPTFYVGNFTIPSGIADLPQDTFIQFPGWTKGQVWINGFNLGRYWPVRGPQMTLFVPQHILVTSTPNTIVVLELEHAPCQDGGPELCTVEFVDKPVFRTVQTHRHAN

[5] = species: Bos taurus; assay: Inhibition of bovine kidney N-acetyl-beta-D-glucosaminidase at 1 mg/ml after 10 to 20 mins; procedure, shortened: as §1
[6] = test system: Saccharomyces cerevisiae; assay: Inhibition of Saccharomyces cerevisiae alpha-D-glucosidase at 1 mg/ml after 10 to 20 mins; procedure, shortened: as §1
[7] = target: Alpha-galactosidase (Coffea arabica) (UniProt Q42656); assay: Inhibition of green coffee beans alpha-D-galactosidase at 1 mg/ml after 10 to 20 mins; procedure, shortened: as §1
[8] = test system: Oryza sativa; assay: Inhibition of rice alpha-D-glucosidase at 1 mg/ml after 10 to 20 mins; procedure, shortened: as §1
[9] = test system: Prunus; assay: Inhibition of almond beta-D-glucosidase at 1 mg/ml after 10 to 20 mins; procedure, shortened: as §1
[10] = test system: Canavalia ensiformis; assay: Inhibition of jack bean alpha-D-mannosidase at 1 mg/ml after 10 to 20 mins; procedure, shortened: as §1
[11] = target: T2, Beta-galactosidase (Bos taurus, UniProt Q58D55); assay: Inhibition of bovine kidney beta-D-galactosidase after 10 to 20 mins
T2 sequence (Q58D55 whole entry): T1 sequence (whole entry)
Procedure, shortened: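 Bovine kidney β-D-galactosidase was pre-incubated with test solution, or dH2O for controls, for 10–20 min at 27 °C. Substrate was added for a further 10–20 min at 27 °C, then glycine solution, and absorbance at 405 nm. Wells were run in triplicate. Ki and inhibition mode came from Lineweaver–Burk double-reciprocal slopes.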

Sequence of Alpha-galactosidase (Coffea arabica) (Q42656 16-378 limits assumed): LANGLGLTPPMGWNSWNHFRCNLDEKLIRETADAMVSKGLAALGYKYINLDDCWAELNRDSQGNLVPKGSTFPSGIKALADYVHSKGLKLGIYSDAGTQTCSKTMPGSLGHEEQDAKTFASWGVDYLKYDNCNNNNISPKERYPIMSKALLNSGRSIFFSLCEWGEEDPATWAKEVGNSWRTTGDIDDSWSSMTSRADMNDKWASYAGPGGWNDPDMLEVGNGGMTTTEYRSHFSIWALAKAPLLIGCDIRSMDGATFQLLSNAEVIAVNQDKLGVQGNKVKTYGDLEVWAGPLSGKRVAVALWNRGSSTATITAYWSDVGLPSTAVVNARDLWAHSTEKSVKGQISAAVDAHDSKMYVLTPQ

| inhibition [1] | inhibition [2] | inhibition [3] | inhibition [4] | inhibition [5] | inhibition [6] | inhibition [7] | inhibition [8] | inhibition [9] | inhibition [10] | IC50 [11] [µM] | Ki [11] [µM] | Structure (SMILES) |
| --- | --- | --- | --- | --- | --- | --- | --- | --- | --- | --- | --- | --- |
| inactive | inactive | inactive | 36% | inactive | inactive | inactive | inactive | inactive | inactive | – | – | COC(=O)CN1C[C@@H](CO)O[C@H](OC)C1 |
| inactive | inactive | inactive | 32% | 25% | 10% | inactive | inactive | inactive | inactive | – | – | CCCN1C[C@@H](CO)O[C@H](OC)[C@H](O)C1 |
| inactive | inactive | inactive | 23% | 32% | 8% | inactive | inactive | inactive | inactive | – | – | CCCCN1C[C@@H](CO)O[C@H](OC)[C@H](O)C1 |
| inactive | inactive | inactive | 82% | 72% | 58% | inactive | 29% | inactive | inactive | 30.6 | 20.2 | CO[C@@H]1CN(O)C[C@@H](CO)O1 |
| inactive | inactive | inactive | inactive | – | inactive | inactive | inactive | inactive | inactive | – | – | CO[C@H]1O[C@H](CO)CN(O)C[C@H]1O |
| 9% | inactive | 9% | 54% | inactive | 8% | inactive | inactive | inactive | inactive | 75.5 | – | CCCN1C[C@@H](CO)O[C@H](OC)C1 |
| 9% | 5% | inactive | 27% | 10% | inactive | inactive | inactive | 4% | inactive | – | – | CO[C@@H]1CNC[C@@H](CO)O1 |
| inactive | inactive | inactive | inactive | – | inactive | inactive | inactive | inactive | inactive | – | – | COC(=O)CN1C[C@@H](CO)O[C@H](OC)[C@H](O)C1 |
| inactive | inactive | inactive | 48% | inactive | 24% | inactive | inactive | inactive | inactive | 88.6 | 126 | CO[C@@H]1CN(C)C[C@@H](CO)O1 |
| inactive | inactive | 8% | 16% | 9% | inactive | 6% | inactive | inactive | inactive | – | – | CO[C@H]1O[C@H](CO)CNC[C@H]1O |
| inactive | inactive | inactive | inactive | inactive | inactive | inactive | inactive | inactive | inactive | – | – | COC(=O)C(C)N1C[C@@H](CO)O[C@H](OC)[C@H](O)C1 (some centres undefined) |
| 11% | 33% | 66% | 50% | 11% | 77% | 31% | inactive | 28% | inactive | – | – | CO[C@@H]1CN(C[C@H]2O[C@H](OC)[C@H](O)[C@@H](O)[C@@H]2O)C[C@@H](CO)O1 |
| inactive | inactive | inactive | 5% | inactive | inactive | inactive | inactive | inactive | – | – | – | COC(=O)C(Cc1ccccc1)N1C[C@@H](CO)O[C@H](OC)C1 (some centres undefined) |
| inactive | inactive | inactive | inactive | – | inactive | inactive | inactive | inactive | inactive | – | – | CCCCCCCCN1C[C@@H](CO)O[C@H](OC)[C@H](O)C1 |
| inactive | 6% | inactive | 51% | inactive | inactive | inactive | inactive | inactive | inactive | 55.1 | – | CCCCCCCCN1C[C@@H](CO)O[C@H](OC)C1 |
| inactive | inactive | inactive | inactive | inactive | inactive | inactive | inactive | inactive | inactive | – | – | COC(=O)C(Cc1ccc(O)cc1)N1C[C@@H](CO)O[C@H](OC)[C@H](O)C1 (some centres undefined) |
| inactive | inactive | inactive | inactive | inactive | inactive | inactive | inactive | inactive | inactive | – | – | COC(=O)C(Cc1ccccc1)N1C[C@@H](CO)O[C@H](OC)[C@H](O)C1 (some centres undefined) |
| inactive | inactive | inactive | inactive | inactive | inactive | inactive | inactive | inactive | inactive | – | – | CO[C@H]1O[C@H](CN2C[C@@H](CO)O[C@H](OC)[C@H](O)C2)[C@@H](OCc2ccccc2)[C@H](OCc2ccccc2)[C@H]1OCc1ccccc1 |
| inactive | inactive | inactive | inactive | – | inactive | inactive | inactive | inactive | inactive | – | – | CO[C@H]1O[C@H](CO)CN(Cc2ccccc2)C[C@H]1O |
| inactive | inactive | inactive | 12% | inactive | inactive | inactive | inactive | inactive | – | – | – | COC(=O)C(Cc1ccc(O)cc1)N1C[C@@H](CO)O[C@H](OC)C1 (some centres undefined) |
| inactive | inactive | inactive | 14% | inactive | inactive | inactive | inactive | inactive | – | – | – | COC(=O)C(C)N1C[C@@H](CO)O[C@H](OC)C1 (some centres undefined) |
